From ChEMBL document CHEMBL1139385, “Structural analysis of ARC-type inhibitor (ARC-1034) binding to protein kinase A catalytic subunit and rational design of bisubstrate analogue inhibitors of basophilic protein kinases” (J Med Chem, 2009)
Where a SMILES comes first, the peptide text is derived from it. [ ]: non-standard residue; d: D form. The star is where a group is joined. Adenosine(5'-uronoyl) = Nc1ncnc2c1ncn2[C@@H]1O[C@H](C(=O)*)[C@@H](O)[C@H]1O; Ahx = NCCCCCC(=O)O

Columns and labels:
[1] = target: Serine/threonine-protein kinase Chk2 (Homo sapiens) (UniProt O96017); test: Inhibition of CHK2 at 100 nM relative to control
How it was run: (§1)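 Activity is expressed as percent inhibition versus control incubations lacking inhibitor. Values are means of duplicate determinations.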

[2] = target: Protein kinase C gamma type (Homo sapiens) (UniProt P05129); test: Inhibition of PKCgamma at 100 nM relative to control; how it was run: as §1
[3] = target: Calcium/calmodulin-dependent protein kinase type II subunit beta (Homo sapiens) (UniProt Q13554); test: Inhibition of CaMK2beta at 100 nM relative to control; how it was run: as §1
[4] = target: RAC-alpha serine/threonine-protein kinase (Homo sapiens) (UniProt P31749); test: Inhibition of AKT1 at 100 nM relative to control; how it was run: as §1
[5] = target: Serine/threonine-protein kinase PAK 4 (Homo sapiens) (UniProt O96013); test: Inhibition of PAK4 at 100 nM relative to control; how it was run: as §1
[6] = target: Serine/threonine-protein kinase D2 (Homo sapiens) (UniProt Q9BZL6); test: Inhibition of PKD2 at 100 nM relative to control; how it was run: as §1
[7] = target: Protein kinase C beta type (Homo sapiens) (UniProt P05771); test: Inhibition of PKCbeta1 at 100 nM relative to control; how it was run: as §1
[8] = target: Protein kinase C beta type (Homo sapiens) (UniProt P05771); test: Inhibition of PKCbeta2 at 100 nM relative to control; how it was run: as §1
[9] = target: Rho-associated protein kinase 2 (Bos taurus) (UniProt Q28021); test: Binding affinity to ROCK2 by fluorescence polarization assay
[10] = target: Ribosomal protein S6 kinase alpha-4 (Homo sapiens) (UniProt O75676); test: Inhibition of MSK2 at 100 nM relative to control; how it was run: as §1
[11] = target: Serine/threonine-protein kinase D1 (Homo sapiens) (UniProt Q15139); test: Inhibition of PKCmu at 100 nM relative to control; how it was run: as §1
[12] = target: 5'-AMP-activated protein kinase subunit gamma-1 (Homo sapiens) (UniProt P54619); test: Inhibition of AMPKgamma1 at 100 nM relative to control; how it was run: as §1

Sequence of Protein kinase C beta type (Homo sapiens) (P05771 2-671 limits assumed): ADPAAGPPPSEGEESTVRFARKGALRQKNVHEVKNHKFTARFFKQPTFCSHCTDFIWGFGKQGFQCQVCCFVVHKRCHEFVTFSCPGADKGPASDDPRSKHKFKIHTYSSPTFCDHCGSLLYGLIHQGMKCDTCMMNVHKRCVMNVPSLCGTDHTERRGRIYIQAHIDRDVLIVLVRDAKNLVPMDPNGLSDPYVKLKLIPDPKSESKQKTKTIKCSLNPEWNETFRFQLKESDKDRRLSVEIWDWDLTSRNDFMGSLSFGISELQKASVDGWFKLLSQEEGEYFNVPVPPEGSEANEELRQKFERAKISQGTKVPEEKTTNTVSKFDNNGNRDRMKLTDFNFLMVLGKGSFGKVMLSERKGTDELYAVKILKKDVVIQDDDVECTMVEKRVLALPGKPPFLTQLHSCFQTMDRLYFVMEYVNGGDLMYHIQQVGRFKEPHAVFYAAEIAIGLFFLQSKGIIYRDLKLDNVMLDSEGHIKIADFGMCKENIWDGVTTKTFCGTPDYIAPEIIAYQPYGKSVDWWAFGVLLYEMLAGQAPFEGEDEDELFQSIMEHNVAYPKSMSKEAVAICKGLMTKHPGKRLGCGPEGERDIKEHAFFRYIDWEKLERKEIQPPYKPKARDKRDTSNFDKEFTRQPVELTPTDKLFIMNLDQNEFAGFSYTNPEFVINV
Sequence of Serine/threonine-protein kinase Chk2 (Homo sapiens) (O96017 whole entry): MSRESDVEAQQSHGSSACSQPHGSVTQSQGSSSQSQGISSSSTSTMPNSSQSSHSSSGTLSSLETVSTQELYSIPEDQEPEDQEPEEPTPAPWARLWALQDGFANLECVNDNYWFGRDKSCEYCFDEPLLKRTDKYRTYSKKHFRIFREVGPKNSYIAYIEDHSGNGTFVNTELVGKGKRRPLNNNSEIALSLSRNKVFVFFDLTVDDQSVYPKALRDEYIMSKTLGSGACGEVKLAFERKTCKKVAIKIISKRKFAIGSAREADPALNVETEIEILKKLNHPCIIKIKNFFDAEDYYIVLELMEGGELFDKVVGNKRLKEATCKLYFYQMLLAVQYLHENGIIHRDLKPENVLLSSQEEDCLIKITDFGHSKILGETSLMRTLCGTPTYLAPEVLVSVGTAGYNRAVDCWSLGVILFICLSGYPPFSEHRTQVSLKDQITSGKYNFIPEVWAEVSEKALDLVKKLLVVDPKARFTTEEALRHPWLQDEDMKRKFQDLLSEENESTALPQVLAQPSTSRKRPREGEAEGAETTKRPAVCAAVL
Sequence of Rho-associated protein kinase 2 (Bos taurus) (Q28021 whole entry, looked up): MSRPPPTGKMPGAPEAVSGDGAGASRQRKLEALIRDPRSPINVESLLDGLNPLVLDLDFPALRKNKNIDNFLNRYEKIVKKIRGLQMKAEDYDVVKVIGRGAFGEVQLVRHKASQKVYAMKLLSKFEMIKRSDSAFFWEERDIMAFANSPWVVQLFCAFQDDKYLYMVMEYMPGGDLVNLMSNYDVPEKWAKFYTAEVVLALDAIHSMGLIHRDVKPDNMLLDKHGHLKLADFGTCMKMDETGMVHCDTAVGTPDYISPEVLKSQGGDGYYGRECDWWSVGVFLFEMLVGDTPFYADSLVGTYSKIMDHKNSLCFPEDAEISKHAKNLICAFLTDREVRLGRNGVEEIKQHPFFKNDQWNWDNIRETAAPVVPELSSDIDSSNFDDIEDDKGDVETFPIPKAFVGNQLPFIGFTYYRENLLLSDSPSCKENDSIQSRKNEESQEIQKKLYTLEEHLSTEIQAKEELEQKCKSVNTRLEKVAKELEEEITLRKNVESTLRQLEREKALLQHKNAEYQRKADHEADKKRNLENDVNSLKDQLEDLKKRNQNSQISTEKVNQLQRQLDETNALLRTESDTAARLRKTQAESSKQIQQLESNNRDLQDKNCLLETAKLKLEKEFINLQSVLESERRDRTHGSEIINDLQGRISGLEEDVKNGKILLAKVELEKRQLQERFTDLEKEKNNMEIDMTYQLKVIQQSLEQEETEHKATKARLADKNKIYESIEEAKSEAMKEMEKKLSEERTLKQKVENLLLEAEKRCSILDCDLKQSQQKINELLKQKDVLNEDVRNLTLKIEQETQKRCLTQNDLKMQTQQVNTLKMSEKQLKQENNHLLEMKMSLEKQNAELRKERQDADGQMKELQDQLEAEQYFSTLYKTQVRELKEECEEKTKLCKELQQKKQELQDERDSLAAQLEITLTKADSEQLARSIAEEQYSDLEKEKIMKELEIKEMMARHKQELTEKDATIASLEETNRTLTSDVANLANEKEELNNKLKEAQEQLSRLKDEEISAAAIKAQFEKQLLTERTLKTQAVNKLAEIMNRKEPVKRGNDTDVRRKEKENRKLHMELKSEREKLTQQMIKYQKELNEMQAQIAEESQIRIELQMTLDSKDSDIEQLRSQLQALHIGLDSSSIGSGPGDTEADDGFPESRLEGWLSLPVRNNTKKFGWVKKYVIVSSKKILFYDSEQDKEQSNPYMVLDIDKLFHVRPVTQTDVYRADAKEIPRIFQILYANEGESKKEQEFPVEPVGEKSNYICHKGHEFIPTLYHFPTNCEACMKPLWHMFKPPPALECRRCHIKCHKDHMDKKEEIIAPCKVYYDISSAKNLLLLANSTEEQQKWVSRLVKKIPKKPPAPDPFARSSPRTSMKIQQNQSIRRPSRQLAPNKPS
Sequence of Serine/threonine-protein kinase D2 (Homo sapiens) (Q9BZL6 whole entry): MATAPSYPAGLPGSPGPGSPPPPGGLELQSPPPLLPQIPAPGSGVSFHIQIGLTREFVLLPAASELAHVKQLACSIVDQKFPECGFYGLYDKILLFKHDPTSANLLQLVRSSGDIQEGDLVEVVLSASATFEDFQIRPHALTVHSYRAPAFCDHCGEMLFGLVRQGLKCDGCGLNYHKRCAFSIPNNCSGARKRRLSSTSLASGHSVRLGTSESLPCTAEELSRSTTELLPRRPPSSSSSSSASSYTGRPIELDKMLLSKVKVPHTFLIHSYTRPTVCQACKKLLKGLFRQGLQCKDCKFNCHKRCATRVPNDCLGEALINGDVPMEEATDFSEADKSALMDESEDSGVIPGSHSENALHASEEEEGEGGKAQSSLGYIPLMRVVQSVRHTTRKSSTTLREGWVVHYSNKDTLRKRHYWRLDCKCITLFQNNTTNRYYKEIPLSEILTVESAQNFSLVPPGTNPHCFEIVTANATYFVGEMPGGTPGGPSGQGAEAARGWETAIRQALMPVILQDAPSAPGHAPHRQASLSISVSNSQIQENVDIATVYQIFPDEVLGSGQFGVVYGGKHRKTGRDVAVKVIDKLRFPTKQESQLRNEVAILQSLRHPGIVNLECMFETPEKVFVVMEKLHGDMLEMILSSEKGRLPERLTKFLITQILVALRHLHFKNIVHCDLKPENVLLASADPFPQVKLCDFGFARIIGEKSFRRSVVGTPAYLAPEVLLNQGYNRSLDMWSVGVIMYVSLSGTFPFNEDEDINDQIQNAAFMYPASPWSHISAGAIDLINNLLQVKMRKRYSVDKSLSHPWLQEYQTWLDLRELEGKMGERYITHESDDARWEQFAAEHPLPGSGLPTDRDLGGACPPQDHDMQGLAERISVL
Sequence of Serine/threonine-protein kinase PAK 4 (Homo sapiens) (O96013 whole entry, looked up): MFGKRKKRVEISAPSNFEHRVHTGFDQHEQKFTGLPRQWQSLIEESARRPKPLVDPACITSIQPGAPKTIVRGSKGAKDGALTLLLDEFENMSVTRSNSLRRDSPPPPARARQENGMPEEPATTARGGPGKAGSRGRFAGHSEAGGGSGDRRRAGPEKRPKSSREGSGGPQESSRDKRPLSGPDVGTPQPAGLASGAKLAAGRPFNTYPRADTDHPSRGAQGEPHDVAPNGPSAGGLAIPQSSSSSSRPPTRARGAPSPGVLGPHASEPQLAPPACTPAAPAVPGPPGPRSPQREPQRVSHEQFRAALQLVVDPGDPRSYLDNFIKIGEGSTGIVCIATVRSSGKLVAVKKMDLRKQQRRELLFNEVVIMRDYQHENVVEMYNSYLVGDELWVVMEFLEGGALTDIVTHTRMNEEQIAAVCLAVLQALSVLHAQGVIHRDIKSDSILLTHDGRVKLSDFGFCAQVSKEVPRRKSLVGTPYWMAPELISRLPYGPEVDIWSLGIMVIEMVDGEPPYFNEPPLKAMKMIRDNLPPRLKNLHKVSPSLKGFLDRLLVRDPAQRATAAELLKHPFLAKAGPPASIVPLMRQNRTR

## N=C(N)NCCC[C@@H](NC(=O)[C@@H](CCCNC(=N)N)NC(=O)[C@@H](CCCNC(=N)N)NC(=O)[C@@H](CCCNC(=N)N)NC(=O)[C@@H](CCCNC(=N)N)NC(=O)[C@@H](CCCNC(=N)N)NC(=O)CCCCCNC(=O)[C@@H](CCCCN)NC(=O)CCCCCNC(=O)[C@H]1O[C@@H](n2cnc3c(N)ncnc32)[C@H](O)[C@@H]1O)C(N)=O ({Adenosine(5'-uronoyl)-Ahx}-[dK][Ahx][dR][dR][dR][dR][dR][dR]-NH2)
[1]
  inhibition: 62%
[2]
  inhibition: 107%
[3]
  inhibition: 16%
[4]
  inhibition: 89%
[5]
  inhibition: 81%
[6]
  inhibition: 37%
[7]
  inhibition: 97%
[8]
  inhibition: 94%
[9]
  Kd: < 1 nM
[10]
  inhibition: 109%
[11]
  inhibition: 54%
[12]
  inhibition: 51%
